Laboratory results reported in PubChem BioAssay.
Activity calls are given as the source filed them.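 How the source made its calls, unless noted: active means GFP response above 150% of the DMSO level; inconclusive means fewer than 70 events counted for a yeast strain; inactive means the rest.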

Columns and labels:
[1] = RPL19A-GFP modulators, yeast TOR pathway, confirmation, cell-based, S. cerevisiae, flow cytometry, cherry picks, mother/daughter gates (AID 2270;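 active means GFP response below 50% of the DMSO control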); conditions: S. cerevisiae RPL19A-GFP strain, 3 h, at 10 µM, stronger effect = lower value, 100 = same GFP as DMSO wells
[2] = LAP4-GFP expression modulators in yeast, confirmation, cell-based, cherry picks, flow cytometry, mother/daughter gates (AID 2271;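 active means GFP response above 150% of the DMSO control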;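 further: ratio of sample to DMSO plate mean so 100% equals DMSO level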); conditions: S. cerevisiae LAP4-GFP strain, 3 h, at 10 µM, stronger effect = higher value, 100 means same as DMSO control
Outline: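 System: Alexa 633-stained baker's yeast GFP-fusion strain / Medium: synthetic complete (SC) yeast growth medium / Doses: compound at 10 µM, single point / Times: 3 h treatment at 30 °C with rotation / Detection: HT flow cytometry, GFP fluorescence channel / Benchmarks: DMSO-only negative wells, rapamycin 400 ng/mL positive wells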

[3] = modulators of MEP2-GFP levels in yeast, confirmation, S. cerevisiae, flow cytometry GFP, cherry picks (AID 2272;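 active means GFP response above 150% of the DMSO control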;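 further: ratio of well signal to plate DMSO mean so 100% equals DMSO level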); conditions: S. cerevisiae MEP2-GFP strain, 3 h, at 10 µM, stronger effect = higher value
[4] = AGP1-GFP expression modulators, hit retest, confirmation, cell-based, flow cytometry, S. cerevisiae, cherry picks (AID 2273);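 further: median GFP channel fluorescence over the whole cell population gate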; conditions: S. cerevisiae AGP1-GFP strain, 3 h, at 10 µM
[5] = modulators of CIT2-GFP expression in yeast, confirmation, S. cerevisiae, GFP fusion, cherry picks, mother/daughter gates (AID 2274); conditions: S. cerevisiae CIT2-GFP strain, flow cytometry, 3 h, at 10 µM, stronger effect = higher value
[6] = measured here: daughter cell gate
[7] = measured here: mother cell gate
[8] = measured here: daughter cell gate response
[9] = measured here: mother cell gate response

| SMILES | GFP response vs DMSO [1] | GFP response vs DMSO [1, 6] [%] | GFP response vs DMSO [1, 7] [%] | GFP response relative to DMSO [2] | GFP response relative to DMSO [2, 8] [%] | GFP response relative to DMSO [2, 9] [%] | GFP response vs DMSO [3] | GFP response, % of DMSO [4] | GFP response, % of DMSO [5] | GFP response, % of DMSO [5, 6] [%] | GFP response, % of DMSO [5, 7] [%] |
| --- | --- | --- | --- | --- | --- | --- | --- | --- | --- | --- | --- |
| O=S(=O)(c1ccccc1)N1N=C(c2cccs2)CC1c1ccc(Br)cc1 (stereo unspecified) | 98% (inactive) | 99.4 | 98.4 | 97.9% (inactive) | 99.2 | 97.2 | 102% (inactive) | 98.3% (inactive) | 98.3% (inactive) | 97.2 | 97.3 |
| COC(=O)c1cc(S(=O)(=O)Nc2nn(C)c3ccccc23)oc1C | 97.2% (inactive) | 98.1 | 97.1 | 96.7% (inactive) | 97.6 | 94 | 100% (inactive) | 95% (inactive) | 99.7% (inactive) | 101 | 99.7 |
| COc1cccc(OCC(=O)N2CCCc3ccccc32)c1 | 97.8% (inactive) | 97 | 97.1 | 101% (inactive) | 105 | 102 | 99.3% (inactive) | 100% (inactive) | 95.8% (inactive) | 97.6 | 94.9 |
| COC(=O)Nc1ccc2c(c1)N(C(=O)CCN1CCN3CCCC3C1)c1ccccc1CC2 (stereo unspecified) | 102% (inactive) | 101 | 102 | 96.2% (inactive) | 97.2 | 99.3 | 104% (inactive) | 106% (inactive) | 104% (inactive) | 99.7 | 105 |
| COCCn1c(=N)c(C(=O)NCc2ccco2)cc2c(=O)n3ccccc3nc21 | 100% (inactive) | 95.3 | 93.5 | 96.5% (inactive) | 96 | 86.3 | 95.2% (inactive) | 102% (inactive) | 100% (inactive) | 97.6 | 97.1 |
| CCc1ccccc1OCc1nnc(N)s1 | 101% (inactive) | 98.8 | 102 | 98.2% (inactive) | 99.1 | 97.3 | 101% (inactive) | 102% (inactive) | 100% (inactive) | 101 | 99.3 |
| COc1ccc(Br)cc1/C=C/C(=O)c1ccc(NC(C)=O)cc1 | 100% (inactive) | 98.4 | 97.7 | 89.4% (inactive) | 89.8 | 92.3 | 101% (inactive) | 98.6% (inactive) | 98.6% (inactive) | 101 | 96 |
| COc1ccc(C2CC(=O)C(C(c3ccc(O)cc3)C3C(=O)CC(c4ccc(OC)cc4)CC3=O)C(=O)C2)cc1 (stereo unspecified) | 100% (inactive) | 101 | 101 | 93.7% (inactive) | 92 | 92 | 96.6% (inactive) | 101% (inactive) | 110% (inactive) | 110 | 109 |
| Cc1ccc(S(=O)(=O)c2ncccc2N)cc1 | 99.4% (inactive) | 99.4 | 99 | 101% (inactive) | 101 | 98.3 | 100% (inactive) | 102% (inactive) | 101% (inactive) | 101 | 99.7 |
| COCc1cc(=O)[nH]c(SCCS(=O)(=O)c2ccc(Cl)cc2Cl)n1 | 110% (inactive) | 115 | 107 | 102% (inactive) | 100 | 105 | 100% (inactive) | 103% (inactive) | 119% (inactive) | 119 | 116 |
| CC(=O)OCC(=O)[C@@]1(O)CC[C@H]2[C@@H]3CCC4=CC(=O)CC[C@]4(C)[C@H]3C(=O)C[C@@]21C | 102% (inactive) | 100 | 103 | 101% (inactive) | 102 | 102 | 100% (inactive) | 100% (inactive) | 97.8% (inactive) | 96.5 | 97.7 |
